Assay outcomes (PubChem)
Compounds with a hit are over-represented: about 3.1% of the library has one in this group of screens.
MPTP inh – permeability transition pore inhibition. isolated mouse mitochondria, Ca2+ swelling absorbance, 30 min. inhibition, % at 10 µM. actives 1.4% (n = 360,000). AID 602449;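 active = inhibition of 50% or more, scaled per plate between neutral and stimulator controls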;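 note: 0% = DMSO wells given calcium and 100% = 1 mM EGTA wells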
aDG glyco act – alpha-DG glycosylation activation | activation, % at 10 µM | Pro5-aDG cells, alpha-DG glycosylation AlphaScreen (IIH6); 0% Pro5, 100% B10-LARGE cell signal | AID 624168 | actives 0.22% (n = 360,000);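 active = activation of at least 8% versus controls, or a plate z-score of at least 8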;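 note: Pro5 are CHO cells carrying HIG-tagged alpha-DG that lacks glycosylation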
ADAM10 inh – ADAM10 inhibition, QFRET primary screen; O14672; recombinant ADAM10, EDANS/DABCYL FRET peptide cleavage, 3 h; inhibition, % at 7 µM; actives 0.62% (n = 370,000);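 active = inhibition above a per-campaign cutoff equal to the mean of compounds falling between control-based bounds plus 3 SD, cut at about 20% in these data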;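 note: 0% = DMSO wells while the 100% control is not disclosed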
Lipid droplet – hepatic lipid droplet formation modulation | AML12 mouse hepatocytes, oleate lipid droplets, BODIPY imaging | inhibition, % at 6.5 µM | actives 0.4% (n = 240,000) | AID 1656;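 active = lipid droplet intensity inhibited by at least 50%, with more than 500 cells counted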
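System: AML12 hepatocytes (mouse). Probe or stimulus: oleic acid at 100 µM to induce lipid droplet formation. Times: overnight treatment with compound plus oleate. Detection: Image-based BODIPY and DAPI two-channel analysis. Evaluation: percent inhibition of filter-corrected integrated lipid droplet intensity per well.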
ADAM17 inh – ADAM17 inhibition, QFRET primary screen | recombinant ADAM17, EDANS/DABCYL FRET peptide cleavage | P78536 | AID 720648 | inhibition, % at 6.95 µM | actives 0.83% (n = 370,000);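 active = inhibition above the mean of compounds lying between control limits plus 3 SD, set per campaign, cut at about 8.5% in these data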;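 note: 0% = DMSO-only wells as the low control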
Target sequence (P78536 215-824 limits assumed): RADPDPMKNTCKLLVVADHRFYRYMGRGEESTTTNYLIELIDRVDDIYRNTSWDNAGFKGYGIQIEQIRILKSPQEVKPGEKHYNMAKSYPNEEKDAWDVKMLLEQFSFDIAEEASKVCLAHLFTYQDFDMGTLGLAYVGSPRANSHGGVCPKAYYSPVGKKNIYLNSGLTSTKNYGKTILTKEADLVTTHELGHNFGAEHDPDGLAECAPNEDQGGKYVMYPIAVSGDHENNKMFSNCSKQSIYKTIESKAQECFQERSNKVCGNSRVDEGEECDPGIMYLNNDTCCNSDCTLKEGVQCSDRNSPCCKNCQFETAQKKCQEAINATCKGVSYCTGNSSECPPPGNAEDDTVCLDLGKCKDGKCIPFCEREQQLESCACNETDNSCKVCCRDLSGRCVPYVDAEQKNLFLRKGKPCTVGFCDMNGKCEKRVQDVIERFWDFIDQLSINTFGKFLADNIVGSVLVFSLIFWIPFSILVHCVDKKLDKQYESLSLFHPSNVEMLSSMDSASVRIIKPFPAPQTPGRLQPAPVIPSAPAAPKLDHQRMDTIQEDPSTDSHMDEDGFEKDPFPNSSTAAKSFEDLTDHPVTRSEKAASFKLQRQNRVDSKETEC
V-ATPase pHluor – alters yeast V-ATPase proton transport. AID 504577. actives 0.37% (n = 350,000). S. cerevisiae, pHLuorin cytosolic pH fluorescence. response, % at 10 µM; in the data active = response mostly above about 7.3%, no sharp cut-off; inactive = mostly below about 5.4%; note: actives read high
ADAM10 ctr – counter-screen for ADAM17 exosite inhibitors: inhibitors of human ADAM10; inhibition, % at 6.95 µM; AID 743256; shares compounds with ADAM17 inh; actives 47% (n = 2,900); recombinant ADAM10, EDANS/DABCYL FRET peptide cleavage, 3 h;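 active = mean inhibition over the triplicate runs exceeds the activity threshold set in the earlier primary screen, cut at about 20% in these data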;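 note: 0% = DMSO wells and 100% = marimastat wells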
ADAM17 confirm – confirmation of inhibitors of human ADAM17 | inhibition, % at 6.95 µM | recombinant ADAM17, EDANS/DABCYL QFRET peptide cleavage | AID 743257 | actives 65% (n = 2,900) | shares compounds with ADAM17 inh;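 active = mean inhibition across replicates above the hit cutoff set in the primary screen, cut at about 8.5% in these data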;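 note: 0% = DMSO wells and 100% = marimastat wells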
An asterisk follows results filed as active; . = no result shown.

SMILES	MPTP inh	aDG glyco act	ADAM10 inh	Lipid droplet	ADAM17 inh	V-ATPase pHluor	ADAM10 ctr	ADAM17 confirm
Cc1[nH]c2ccccc2c1/C=N/Nc1ccc([N+](=O)[O-])cc1	-5	2	20	4	10*	-1	10	6
CSc1cccc(NC(=S)NN(C)C)c1	2	0	-2	-4	-1	3	.	.
CCCCC(=O)N(C)c1c(CC)nc2c(OCC3CCCCC3)cccn12	0	1	5	.	9.7*	.	0	3
CN(Cc1cccs1)C(=O)CCc1ccc(S(=O)(=O)N2CCOCC2)cc1	0	0	1	-25	11*	1	-8	1
CCC1(CC)SCCNC1=O	-4	0	7	.	9.1*	1	-2	2
O=C(N=C1N(Cc2ccccc2)[C@@H](Cc2ccccc2)[C@]2(C=C3CCCCC3n3c(=O)n(-c4ccccc4)c(=O)n32)N1C(=O)OCc1ccccc1)c1ccccc1 (stereo partly specified)	.	.	-2	.	-3	.	.	.
CCOC(=O)N1CCC(N(CCCOC)C(=O)Nc2ccc(CC)cc2)CC1	0	0	1	-1	0	3	.	.
C=CCN1CCc2c(cc(O)c(O)c2Cl)C(c2ccccc2)C1 (stereo unspecified)	2	0	2	-2	2	0	.	.
Cc1cc(SCCOc2ccccc2)nc(N)n1	-1	0	4	.	11*	4	1	3
COc1ccc(C2C(C#N)=C(N)Oc3c2oc(CO)cc3=O)cc1 (stereo unspecified)	0	0	-1	11	-2	7	.	.
O=C(CN1c2ccccc2Sc2ccccc21)NNC(=O)Nc1cccc(Cl)c1	38	0	-2	15	8.8*	0	10	8.9*
C[C@@]12C(=O)Nc3ccccc3C(=O)N1[C@H]1c3cc(Br)ccc3OC[C@@H]1[C@@H]2c1ccccc1	0	0	19	.	8.6*	-4	20*	11*
Cc1ccc2c(Cl)c(C(=O)NCC(c3ccco3)N3CCCC3)sc2c1 (stereo unspecified)	4	1	4	19	0	2	.	.
O=S(=O)(c1ccccc1)N1CCN=C1SCc1cccc(Cl)c1	1	0	15	-16	9.3*	1	7	9.7*
CCC(C)Sc1ccc([C@@H]2[C@@H]3C(=O)N(CC)C(=O)[C@@H]3[C@]3(C(=O)OC)CCCCN23)cc1OC (stereo partly specified)	-2	0	13	.	9.2*	6	-3	7
OC[C@@H]1CC[C@@H]2O[C@H](CCc3ccc(-c4ccc(F)cc4)cc3)[C@H](n3cc(C4CC4)nn3)C[C@@H]2O1	.	.	17	.	6	.	.	.
CN(C)S(=O)(=O)c1cc(NC(=O)COC(=O)Cc2cccc3ccccc23)ccc1Cl	21	0	16	12	8.8*	-1	27*	17*
C[C@H](CO)N1C[C@H](C)[C@@H](CN(C)C(=O)Nc2ccc3c(c2)OCO3)Oc2ccc(NC(=O)Nc3ccc(C(F)(F)F)cc3)cc2C1=O	0	-1	19	.	11*	3	21*	15*
Clc1ccc(-c2csc(NNC3=NCCCCC3)n2)cc1	1	-1	-11	.	-2	-2	.	.
O=C(c1ccc(F)cc1)C1CCN(c2ncnc3sccc23)CC1	.	.	-1	.	-1	.	.	.
COC(=O)[C@@H]1C[C@@]2(O)[C@H](O)[C@H](O)[C@H](O)C[C@H]2N1Cc1ccc(C(F)(F)F)cc1	0	0	1	-17	10*	3	7	6
Nc1[nH]c(C(=O)c2ccccc2)c(-c2ccc(Br)cc2)c1C(=O)N1CCN(CCO)CC1	.	.	3	.	-3	.	.	.
CC(Sc1nc2ccccc2s1)C(=O)N(C)Cc1ccccc1 (stereo unspecified)	0	0	-2	-14	8.8*	-1	5	4
Cc1cccc(NCC(=O)NNC(=S)Nc2ccccc2)c1	0	0	14	-21	12*	3	13	5
CC(=NN1CCN(Cc2ccccc2Cl)CC1)c1ccc(O)cc1	.	.	3	.	1	.	.	.
SMILES	MPTP inh	aDG glyco act	ADAM10 inh	Lipid droplet	ADAM17 inh	V-ATPase pHluor	ADAM10 ctr	ADAM17 confirm
COC(=O)c1ccc(CSC2=NC[C@@H]3[C@@H]4C(=O)N(C)C(=O)[C@@H]4[C@](C)(C(=O)OC)N23)cc1	1	0	-7	.	-2	2	.	.
CC1=NN(C(N)=S)C(=O)C1N=Nc1cccc(Cl)c1 (stereo unspecified)	2	0	5	.	5	3	.	.
COc1ccc(CCN(Cc2cccs2)S(=O)(=O)c2ccc(F)cc2)cc1OC	.	.	19	.	15*	.	10	7
O=C(C1CCCN(S(=O)(=O)c2cc(Cl)ccc2Cl)C1)N1CCCC1 (stereo unspecified)	0	0	2	-3	-3	-3	.	.
O=C(Nc1c(-c2ccc(C(F)(F)F)cc2)nc2ncccn12)c1ccc(F)cc1	.	.	-55	.	-14	.	.	.
CN(C)S(=O)(=O)c1cccc(NC(=O)c2cccc(S(=O)(=O)N3CCc4ccccc43)c2)c1	3	1	12	.	9.5*	1	41*	22*
CCN1C(=O)c2cccc3c(NC(=O)c4ccc5c(c4)OCCO5)ccc1c23	0	1	8	-2	9.5*	1	-9	0
CC(C)CNC(=O)OCc1cn(Cc2cccc(Cl)c2)nn1	.	.	4	.	0	.	.	.
Cc1ccccc1OC(C)C(=O)Nc1ccc(S(=O)(=O)Nc2nccs2)cc1 (stereo unspecified)	3	0	-3	-8	-1	6	.	.
CCOc1ccc(CCNC(=O)COC(=O)/C=C/c2ccc(OC(F)F)c(OC)c2)cc1OCC	0	0	-16	.	-2	-7	.	.
CC(c1ccccc1)n1c(SCC(=O)N2CC(=O)Nc3ccccc32)nc2ccccc2c1=O (stereo unspecified)	1	0	15	-24	8.9*	-3	37*	16*
Cc1ccc(NC(=O)CCNC(=O)c2ccccc2Cl)cc1S(=O)(=O)N1CCCCCC1	-1	0	2	.	0	0	.	.
COc1cccc(-c2noc(C(C)n3nc(C)c([N+](=O)[O-])c3C)n2)c1 (stereo unspecified)	4	0	16	.	13*	-7	13	6
COc1ccc(Cl)cc1C(=O)Nc1ccncc1	-1	0	8	17	-6	2	.	.
COc1ccc(N(C)S(=O)(=O)c2cccc(C(=O)OC(C(=O)Nc3cc(C)cc(C)c3)c3ccccc3)c2)cc1 (stereo unspecified)	2	0	16	3	8.6*	-4	19	13*
